Assay outcomes deposited in PubChem by several laboratories.
This is a sample that favours compounds with a hit; in the whole collection about 4% have one here.
KCNK9 inh: blocks the human KCNK9 two-pore domain potassium channel; HEK293 KCNK9, FluxOR thallium flux fluorescence; hits give low values; B-score at 10 µM; actives 1.2% (n = 310,000); Q9NPC2;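 active = ratio B-score over 3 SD below the library mean, with starting fluorescence within 5 SD of its mean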;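 note: negative B-score means less thallium flux so channel inhibition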
KCNQ1 act: human KCNQ1 channel potentiation or activation; actives 0.35% (n = 310,000); AID 2648; B-score at 10 µM; P51787; CHO-K1 KCNQ1, thallium flux FluxOR fluorescence; hits give high values;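 active = fluorescence ratio B-score, a plate-corrected score, at least three library SD, with initial intensity B-score within 5 SD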
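System: CHO-K1 cells stably expressing KCNQ1 / Medium: assay buffer for compound exposure, DMSO matched across wells / Reagent: thallium- and potassium-containing depolarizing buffer / Compound: one concentration, matched DMSO / Incubation: 20 min compound pretreatment at room temperature / Measured by: kinetic FluxOR fluorescence, 10 s baseline plus 110 s post-stimulus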
hERG protect: shields human hERG channel from block by proarrhythmic agents | actives 0.51% (n = 310,000) | CHO-hERG, FluxOR thallium flux, dofetilide IC70 present | activation (rescue from dofetilide block), less the hit threshold, % at 10 µM;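 active = activation above the mean of controls blocked by dofetilide plus 5 SD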;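 note: thallium influx through hERG after potassium depolarization seen as dye fluorescence rise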
PHOSPHO1 inh: blocks human PHOSPHO1 phosphatase activity | actives 1.1% (n = 290,000) | recombinant PHOSPHO1, absorbance phosphatase assay | inhibition, % at 13.3 µM | Q8TCT1; in the data active = inhibition above about 60%
KCNQ1 inh: blocks the human KCNQ1 potassium channel; P51787; CHO-K1 KCNQ1, FluxOR thallium flux fluorescence; hits give high values; B-score at 10 µM; actives 1.3% (n = 310,000);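 active = compounds whose thallium flux B-score, printed positive for inhibition, exceeds three library SD while starting fluorescence stays within three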;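 note: channel opened by potassium depolarization with thallium stimulus after 20 min compound exposure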
KCNK3 block: human KCNK3 channel inhibition, primary screen | O14649 | CHO-KCNK3 thallium flux, FluxOR fluorescence; hits give low values | B-score at 10 µM | actives 0.84% (n = 340,000) | AID 602410;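 active = B-score under library mean minus 4 SD, starting fluorescence ratio at most library mean plus 5 SD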;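 note: more negative B-score means stronger inhibition of thallium flux through KCNK3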
KCNK9 block conf: human KCNK9 inhibitor confirmation; shares compounds with KCNK9 inh; HEK293 KCNK9 cells, FluxOR thallium flux fluorescence; inhibition, % at 10 µM; actives 43% (n = 4,900); AID 492992;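 active = thallium signal inhibited by more than 5 SD of the compound-free buffer control wells, on both duplicate plates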;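 note: 0% = assay buffer control wells without compound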
Kir21 sel: tests whether KCNK9 modulators also affect mouse Kir2.1 | inhibition, % at 10 µM | Kir2.1 cells, FluxOR thallium flux fluorescence | actives 4% (n = 4,900) | shares compounds with KCNK9 inh;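 active = thallium signal drop more than 5 SD beyond the mean of the no-compound control wells, seen in both duplicate plates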;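 note: signal is fluorescence rise after thallium addition divided by baseline fluorescence; plate controls were assay buffer only for no effect and full block by chlorpromazine control for full effect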
Target sequence (P35561 whole entry, looked up): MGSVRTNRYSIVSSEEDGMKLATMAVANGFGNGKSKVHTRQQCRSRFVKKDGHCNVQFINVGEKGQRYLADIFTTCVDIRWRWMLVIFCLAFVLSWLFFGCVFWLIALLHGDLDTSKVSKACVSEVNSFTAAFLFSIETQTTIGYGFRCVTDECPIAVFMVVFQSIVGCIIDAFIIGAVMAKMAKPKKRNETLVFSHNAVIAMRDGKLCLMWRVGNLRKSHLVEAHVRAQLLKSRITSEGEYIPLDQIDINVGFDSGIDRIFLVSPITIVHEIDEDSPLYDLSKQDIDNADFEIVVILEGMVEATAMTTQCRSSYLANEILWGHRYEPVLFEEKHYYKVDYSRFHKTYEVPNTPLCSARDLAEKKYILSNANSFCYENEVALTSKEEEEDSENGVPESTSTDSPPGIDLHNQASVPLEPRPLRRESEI
KCNK9 uninduced: non-induced cell nonspecific activity of KCNK9 modulators | AID 492997 | inhibition, % at 10 µM | actives 40% (n = 4,900) | shares compounds with KCNK9 inh | non-induced KCNK9-HEK293, FluxOR thallium flux;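 active = thallium signal drop beyond 5 SD of the untreated control mean, on both duplicate plates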;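 note: plate controls were buffer only IC0 wells for no effect and SID17386958 at its maximal inhibitory level for full effect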
Active calls of the source: *; i = inactive; . = no result shown.

SMILES | KCNK9 inh | KCNQ1 act | hERG protect | PHOSPHO1 inh | KCNQ1 inh | KCNK3 block | KCNK9 block conf | Kir21 sel | KCNK9 uninduced
COc1ccc(CN(Cc2cccn2C)S(=O)(=O)c2ccc(C)cc2)cc1 | i | i | -7.5 | 27.4 | i | i | . | . | .
CCCCSc1cnn(-c2ccccc2)c(=O)c1SCCCC | -9.88* | i | -6.6 | 8.0 | 6* | i | 51.5%* | i | 47.5%*
CCc1cc2c(NCc3ccccc3)nc(C)nc2s1 | i | i | -2.8 | 34.8 | i | i | . | . | .
CN(c1ccccc1)S(=O)(=O)c1ccc(Cl)c(C(=O)Nc2ccc(-c3nc4ccccc4[nH]3)cc2)c1 | i | i | -17.5 | -6.6 | i | i | . | . | .
O=C(Nc1ccc(S(=O)(=O)Nc2nccs2)cc1)c1nn(-c2ccc(F)cc2)ccc1=O | i | i | -6.5 | 50.7 | i | i | . | . | .
O=C(CSc1nc2ccccc2o1)Nc1ccccc1N1CCCCCC1 | -10.7* | i | -14.8 | 40.8 | i | i | 61.0%* | 39.5%* | 41.0%*
CCCOc1nc2ccccc2cc1/C=C/C(=O)O | i | i | -8.2 | 0.3 | i | i | . | . | .
O=C(CCc1ccc(CCC(=O)c2cccs2)s1)c1cccs1 | -11.3* | i | -10.8 | -8.0 | i | i | 57.0%* | i | 38.0%*
O=c1c2ccccc2c(-c2ccc(O)cc2)nn1-c1cccc(C(F)(F)F)c1 | i | i | -15.7 | -6.4 | i | i | . | . | .
CC(C)N(Cc1nc(-c2ccc(Cl)cc2)no1)C(=O)C12CC3CC(CC(C3)C1)C2 | i | i | -10.5 | 12.4 | i | i | i | i | i
Brc1cccc2sc(N3CCN(c4ccccc4)CC3)nc12 | -14.1* | i | -12.2 | 7.3 | i | i | 47.0%* | i | 29.5%*
Cc1cc(S(=O)(=O)N2CCN(Cc3ccccc3)CC2)c(C)s1 | i | i | -8.8 | 2.1 | i | i | i | i | i
CCOC(=O)c1c(C)[nH]c(C(=O)OCC(=O)Nc2cc(C)c(Cl)cc2OC)c1C | i | i | -2.4 | 2.5 | i | i | . | . | .
O=C(NCCO)N1c2ccccc2Sc2ccccc21 | i | i | -3.0 | 34.8 | i | i | . | . | .
O=S(=O)(c1cccc(Br)c1)N1CCN(CCc2ccccc2)CC1 | i | i | -12.0 | 49.2 | i | i | i | i | i
Cc1ccc(C(=O)NCc2ccccn2)cc1S(=O)(=O)N1CCOCC1 | . | . | . | . | . | i | . | . | .
CC(C)N(Cc1ccccc1)C(=O)CCc1ccccc1 | i | i | -6.1 | -6.2 | i | i | i | i | i
O=c1[nH]nnc2sc3c(c12)CCCC3 | i | i | 0.9 | 1.1 | i | i | . | . | .
C=CCNC(=S)/N=c1/ccccn1C | i | i | -6.5 | 19.7 | i | i | . | . | .
O=C(Cn1c2c(c(-c3ccccc3)cc1=O)CCCC2)N1CCCCCC1 | i | i | -18.4 | 8.7 | i | i | i | i | 32.0%*
CCOc1cc(C(=O)N2CCN(C/C=C/c3ccccc3)CC2)cc(OCC)c1OCC | i | i | -4.0 | 2.4 | i | i | i | i | i
CCC[C@@H](CNC)NC[C@H](Cc1ccccc1)NCCCCc1ccccc1 | i | i | -11.0 | 9.9 | i | i | . | . | .
O=C(CN1CCN(C(=O)c2ccccc2)CC1)Nc1ccc(Cl)cc1F | i | i | -5.4 | 3.0 | i | i | . | . | .
N#CC(c1ccccc1)c1cnccn1 (configuration not stated) | i | i | -6.5 | . | i | i | . | . | .
C=CCc1ccc(OCCOc2cccc3ccc(C)nc23)c(OC)c1 | i | i | -9.1 | -22.6 | i | i | i | i | i
SMILES | KCNK9 inh | KCNQ1 act | hERG protect | PHOSPHO1 inh | KCNQ1 inh | KCNK3 block | KCNK9 block conf | Kir21 sel | KCNK9 uninduced
COc1ccc(C2C(C(=O)c3ccco3)=C(O)C(=O)N2c2nnc(C)s2)cc1 (configuration not stated) | i | i | -8.9 | -13.2 | i | i | . | . | .
Cc1cc(C(=O)N2CCN(C(c3ccccc3)c3ccccc3)CC2)on1 | i | i | -10.6 | -9.3 | i | i | . | . | .
COc1cccc(C(=O)NC2CC(C)(C)NC(C)(C)C2)c1OC | i | i | -5.6 | 39.5 | i | i | . | . | .
CCS(=O)(=O)c1ncc(Cl)c(C(=O)Nc2ccc(S(=O)(=O)N3CCCC(C)C3)cc2)n1 (configuration not stated) | i | i | -7.7 | 14.4 | i | i | . | . | .
Nn1cnc2c(c1=O)C1(CCCCC1)Cc1ccccc1-2 | i | i | -8.3 | 4.7 | i | i | . | . | .
Cc1ccc(-c2nc(CS(=O)CC(=O)NCCCN3CC(C)CC(C)C3)c(C)o2)cc1 (configuration not stated) | i | i | -12.8 | 7.4 | i | i | . | . | .
Cc1ccc(Cl)cc1N1CCN(C(=O)CN(c2ccccc2)S(=O)(=O)N(C)C)CC1 | -9.03* | i | -13.0 | -3.9 | i | i | 27.5%* | i | 34.0%*
FC(F)(F)c1cccc(OCCN2CCN(Cc3ccccc3)CC2)c1 | i | i | -5.7 | 1.1 | i | i | i | i | i
Cc1ccccc1N=C(NOCc1ccc(Cl)cc1Cl)c1nonc1N | -16.1* | i | -11.4 | -10.5 | i | i | 81.5%* | i | 46.0%*
COc1ccc(CC(=O)OC(C)CN2CCCCC2)cc1 (configuration not stated) | i | i | -5.1 | 40.7 | i | i | . | . | .
CCN(CC)S(=O)(=O)c1cccc(-c2nnc(SCCOc3ccc(Cl)cc3)o2)c1 | -9.96* | i | -3.9 | -6.0 | i | i | 48.5%* | i | i
